Bioassay records as filed in PubChem.
An excerpt weighted towards active compounds, which were near 4.5% of everything screened.
GPR7 antagonist: GPR7 receptor antagonists, primary screen, cell-based, fluorescence, single concentration; GPR7-expressing cells, fluorescence antagonist assay; inhibition, % at 4.4 µM; 290,000 tested, 1.1% active; in the data active means inhibition above about 16%, passing the limit was not always enough;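 further: cells stimulated with the agonist NPW; 0% = agonist with vehicle and 100% = vehicle without agonist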
Target sequence (P48145 whole entry, looked up): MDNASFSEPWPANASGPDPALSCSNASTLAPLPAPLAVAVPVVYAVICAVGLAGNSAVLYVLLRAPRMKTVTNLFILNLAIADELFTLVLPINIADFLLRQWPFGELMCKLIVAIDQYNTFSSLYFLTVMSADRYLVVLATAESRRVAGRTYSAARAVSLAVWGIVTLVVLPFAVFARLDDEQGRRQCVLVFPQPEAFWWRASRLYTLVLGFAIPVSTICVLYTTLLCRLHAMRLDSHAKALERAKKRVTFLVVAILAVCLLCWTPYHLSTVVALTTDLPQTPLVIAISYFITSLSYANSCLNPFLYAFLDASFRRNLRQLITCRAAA
TAAR1 agonist: human TAAR1 agonists, primary screen, Fluo-8 calcium fluorescence, CHO RD-HGA16 cells; 360,000 tested, 0.99% active; activation, % at 3 µM; AID 624467, 2012; Trace amine-associated receptor 1 (Homo sapiens), Q96RJ0; vehicle wells 0%, saturating PEA agonist 100%;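 active means activation above the mean activation of all test compounds in the run plus 3 SD, cut at about 38% in these data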
Target sequence (Q96RJ0 whole entry, looked up): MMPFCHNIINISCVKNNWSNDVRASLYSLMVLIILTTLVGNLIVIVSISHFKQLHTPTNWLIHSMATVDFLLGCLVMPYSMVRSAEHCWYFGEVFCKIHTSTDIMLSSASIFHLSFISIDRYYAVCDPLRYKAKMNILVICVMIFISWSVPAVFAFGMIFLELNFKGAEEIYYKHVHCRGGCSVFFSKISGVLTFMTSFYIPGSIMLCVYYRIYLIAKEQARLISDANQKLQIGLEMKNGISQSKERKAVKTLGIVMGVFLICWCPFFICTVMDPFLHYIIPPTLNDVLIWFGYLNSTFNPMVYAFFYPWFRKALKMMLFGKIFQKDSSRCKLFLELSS
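System: CHO-derived RD-HGA16 cells with stable Gα16 and human TAAR1. Times: 17-24 h plating, Fluo-8 75 min 37 °C, 30 min RT. Measured by: calcium-sensitive Fluo-8 signal, excitation 470-495, emission 515-575 nm. Read-out basis: % activation relative to PEA EC100 response. Control set: DMSO and PEA EC100. Repeats: no replicates (n 1).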
TAAR1 antagonist: human TAAR1 antagonists, primary screen, Fluo-8 calcium fluorescence, CHO RD-HGA16 cells | antagonist | inhibition, % at 3 µM | 360,000 tested, 1.5% active;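 active means inhibition above a per-plate cutoff, the mean inhibition of test compounds on that plate plus 3 SD, cut at about 49% in these data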;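 further: 0% = DMSO plus EC80 beta-PEA response and 100% = DMSO alone without agonist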
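test system = CHO RD-HGA16 cells bearing hTAAR1 | replication = singlicate | controls = DMSO-only wells and EC80 β-PEA-stimulated wells | reagent = EC80 β-phenethylamine stimulus | read-out basis = percent inhibition of PEA-evoked calcium signal, max/basal emission ratio | schedule = seeding 17-24 h prior, 75-min 37 °C, 30-min RT dye loading | signal = kinetic Fluo-8 calcium fluorescence measurement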
OX1R antag-1: antagonists of human orexin 1 receptor (OX1R). OX1R-expressing cells, FRET antagonist read-out. inhibition, % at 6.6 µM. 330,000 tested, 1.8% active. AID 485270, 2010; in the data active means inhibition mostly above about 38%, no sharp cut-off; inactive means mostly below about 40%;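 further: 0% = agonist challenge alone and 100% = reference antagonist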
OX1R antag-2: OX1R (HCRTR1) antagonists, primary screen, fluorescence, CHO/OX1R cells, Fluo-8 calcium, orexin A; Fluo-8 calcium fluorescence; inhibition, % at 5 µM; 330,000 tested, 0.43% active; AID 434989, 2010;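 active means inhibition above its plate's threshold, mean inhibition of all tested compounds on the plate plus 3 SD, cut at about 37% in these data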;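 further: 0% = orexin A challenge wells and 100% = SB-334867-A antagonist wells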
CHO parental Ca: ATP-evoked calcium signal inhibitors, parental CHO, primary screen, counter-screen for OX1R antagonist project, cell-based, fluorescence, Fluo-8 calcium dye; parental CHO-K1, ATP-induced calcium, Fluo-8 fluorescence; inhibition, % at 5.6 µM; 330,000 tested, 0.63% active;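 active means inhibition above that plate's mean sample inhibition plus 3 SD, cut at about 26% in these data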;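 further: 0% = ATP-challenged DMSO wells and 100% = DMSO wells without ATP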
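Test system: untransfected parental CHO cell line; also added: ATP stimulus; dosing: 5.6 µM, single dose; signal: calcium-sensitive Fluo-8 fluorescence; measure: percent inhibition of ATP-evoked calcium rise, normalized to controls; benchmarks: low control ATP plus DMSO, high control DMSO only; replication: one well per compound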
An asterisk follows results filed as active; . = no result shown.

SMILES	GPR7 antagonist	TAAR1 agonist	TAAR1 antagonist	OX1R antag-1	OX1R antag-2	CHO parental Ca
CN(C)CCN(C(=O)c1ccc2c(c1)OCCO2)c1nc2ccc(Cl)cc2s1	-16	2	23	19	-16	-10
NS(=O)(=O)c1ccc(N/N=C/c2ccc(C(=O)O)cc2)c([N+](=O)[O-])c1	-13	0	-13	50*	-8	-8
COc1ccccc1NC(=O)Nc1nnc(-c2ccco2)s1	1	.	.	32*	17	-6
O=C(CNC(=O)c1ccc(Cl)c([N+](=O)[O-])c1)NCC1CCCO1 (stereo unspecified)	0	0	4	44	-17	1
COC(=O)C1=C(C)N(C)C(=NCC2CC2)NC1c1ccccc1 (stereo unspecified)	.	1	-6	.	.	.
CCOC(=O)NC1c2ccccc2Oc2ccccc21	-1	-1	-28	4	-4	70*
C=CCCN([C@H](CO)Cc1ccccc1)S(=O)(=O)c1ccccc1Br	.	0	-1	46*	23	-19
O=C(CCC(=O)Nc1ccc(Br)cc1)N/N=C/c1ccccc1O	8	38*	47	11	-17	-22
O=S1(=O)N[C@@H](Cc2ccccc2)COc2cc(NC3CC3)ccc21	.	1	-29	.	.	.
COc1ccccc1NC(=O)NNC(=O)CCc1ccccc1	-11	2	-33	8	-12	2
COc1ccc(/C=N/n2c(-c3cccs3)n[nH]c2=S)cc1	0	2	-2	43	-23	-4
COc1ccccc1CNC(=O)COC(=O)CCN1C(=O)C2CC=CCC2C1=O (stereo unspecified)	.	1	-10	.	.	.
CC1(C)Cc2cccc(OCC(=O)OCc3nnc(-c4ccc([N+](=O)[O-])cc4)o3)c2O1	.	-1	3	50*	-7	-2
CCC1(c2ccc(Cl)cc2)NC(=O)N(CC(=O)NC2CCCC(C)C2C)C1=O (stereo unspecified)	.	7	-46	.	.	.
COC(=O)N1C[C@H](OC(=O)c2ccc(-c3ccccc3)cc2)[C@H]2C[C@@H]1c1ccccc1O2	.	0	-16	.	.	.
Cc1ccc(C(=O)N2CCC[C@@H]2C(=O)N2CCC[C@H]2C(=O)NCc2ccccc2)cc1	.	-2	-2	.	.	.
COC(=O)C1=C(C)N(C)C(=NCc2ccc(OC)cc2)NC1c1cccc(C(F)(F)F)c1 (stereo unspecified)	.	13	-6	.	.	.
COc1cccc(CNC(=O)[C@H]2CCCN2C(=O)[C@H]2CCCN2C(=O)c2ccccc2C(F)(F)F)c1	.	0	-12	.	.	.
CCOC(OCC)c1cn(Cc2ccc3c(c2)C(=O)c2ccccc2C3=O)nn1	-5	0	1	76*	-15	-9
CN1CCN(Cn2cc(/C=C/C(=O)c3ccccc3)c3ccccc32)CC1	-6	.	.	40*	14	-13
O=C(Nc1ccccc1)c1nc[nH]c1C(=O)NCCNC(=O)c1[nH]cnc1C(=O)Nc1ccccc1	.	27	56*	65*	39	-2
O=C(COC(=O)c1ccccc1NS(=O)(=O)c1ccc(Cl)cc1)NCc1ccccc1	-2	3	6	49*	-26	-9
CCn1c(COc2ccccc2)nnc1SCC(=O)Nc1ccc(N2CCOCC2)cc1	-3	-2	3	21	-13	-10
COc1cccc(C(=O)Nc2ccc(NC(=O)C3C4C=CC(C4)C3C(=O)O)cc2)c1 (stereo unspecified)	9	-1	-12	17	-6	-11
Cc1cc(C)n2nc(-c3sccc3-n3cccc3)cc2n1	-15	1	-3	40	-24	-34
SMILES	GPR7 antagonist	TAAR1 agonist	TAAR1 antagonist	OX1R antag-1	OX1R antag-2	CHO parental Ca
O=C(NCc1ccccc1)[C@@H]1CCCN1C(=O)[C@H]1CCCN1C(=O)N1CCCCC1	.	0	-3	.	.	.
Cc1nn(-c2ccccc2)c(N)c1N=Nc1cccnc1	0	3	3	54*	-20	-10
CCc1ccc(N/C(N)=N/c2nc(CSc3ccccn3)cc(=O)[nH]2)cc1	-1	8	55*	19	-5	-5
CN(CC(=O)Nc1cccc(F)c1)C(=O)c1ccccc1Sc1ccccc1C#N	.	5	26	33*	14	-21
CCOC(=O)N1CCN(CC(O)COc2ccc(OC)cc2C(C)(C)C)CC1 (stereo unspecified)	-9	6	3	22	-39	-15
CC(C)(C)OC(=O)N1C[C@H](O)C[C@H]1C(=O)OCC(=O)c1ccc([N+](=O)[O-])cc1	-10	0	12	37*	-5	-4
Cc1cccn2c(=O)c3cc(C(=O)NCCN4CCOCC4)c(=N)n(CCCN4CCOCC4)c3nc12	-21	-1	-18	52*	-10	-8
O=C(CCN1C(=O)c2ccc([N+](=O)[O-])cc2C1=O)Nc1ccc(O)cc1C(=O)O	-4	14	1	56*	-14	-6
C[C@@H]1CNC(=O)c2c(C(=O)N3CCN(c4ccccc4)CC3)ncn21	.	0	-1	.	.	.
COC(=O)c1cc2c(c3c4cc(F)ccc4n(S(=O)(=O)c4cccc(C)c4)c13)C(=O)N(Cc1ccco1)C2	.	1	-32	.	.	.
CC(C)(C)NC(=O)C(c1cccc2ccccc12)n1c(=O)c(-c2cc3ccccc3[nH]2)nc2ccccc21 (stereo unspecified)	.	1	-17	.	.	.
Cc1csc(=O)n1CCC(=O)OCC(=O)Nc1cc(Cl)ccc1[N+](=O)[O-]	.	4	-16	53*	-18	-8
CC(C)C(=O)Nc1ccc(NC(=S)NC(=O)c2cc3ccccc3o2)cc1	11	5	23	9	-12	-4
c1ccc2[nH]c(CSc3nc4ccccc4s3)nc2c1	-5	17	12	72*	8	-21
C=CCn1c2ccccc2c2nnc(SCN3C(=O)c4ccccc4C3=O)nc21	-12	16	51*	62	-21	-29
COc1ccccc1OC(=O)CCN1c2ccccc2Sc2ccccc21	-14	-2	-10	24	-32	-31
CCc1ccc(OCC(=O)c2c(O)c3ccccc3oc2=O)cc1	2	-1	10	57	-8	-5
COc1cccc(CNC(=O)[C@@H]2CCCN2C(=O)[C@@H]2CCCN2C(=O)c2cccc3ccccc23)c1	.	1	17	.	.	.
COc1ccccc1N1C(=O)c2ccc(C(=O)Nc3nccs3)cc2C1=O	-2	5	8	44	-16	-16
O=C(/C=C/c1ccc([N+](=O)[O-])cc1)NC1CC2CCC1C2 (stereo unspecified)	16	2	-10	39	-21	-23
